# Assay results: ChEMBL document CHEMBL1687720 (Antimicrob Agents Chemother, 2009)
# Calls of active or inactive are those of the source. The rule behind the calls is not given here.
# Legend:
# A549 [1] = test: Inhibition of glutathione peroxidase in human A549 cells assessed as enzyme activity at 5 µM after 24 hrs relative to untreated control; design: scale not given: the % may be the effect or the level left
# A549 [2] = test: Effect on glutathione reductase expression in human A549 cells assessed as transcript level at 5 nM after 24 hrs by RT-qPCR analysis relative to untreated control; assay type: functional; conditions: in the assay text read “5 µM” for “5 nM”
# Procedure, shortened: (§1)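 A549 cells are seeded at 2.5 × 10^5 per 25-cm2 well. At 40–45% confluence they are treated for 24 h with 166 or 662 μM, 158 or 315 μM, or 5 or 24 μM compound; controls receive <5% DMSO. Total RNA is DNase-treated and qRT-PCR is run in quadruplicate. Values are normalized to GAPDH and given as % of untreated control.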
# Plasmodium falciparum [3] = test: Downregulation of gamma-glutamylcysteine synthetase mRNA level in Plasmodium falciparum 3D7 trophozoites at 126 nM after 15 hrs by RT-qPCR analysis relative to untreated control; assay type: functional
# Procedure, shortened: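 P. falciparum 3D7 trophozoites are exposed to 126 nM compound for 12, 15 or 18 h, then harvested by saponin lysis at 37°C. RNA is extracted and reverse-transcribed, and transcripts are quantified by real-time PCR in quadruplicate. Analysis uses ΔΔCT with 18S rRNA as reference (LDH also checked), expressed as % of untreated control.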
# Plasmodium falciparum [4] = test: Antiplasmodial activity against chloroquine-sensitive Plasmodium falciparum 3D7 assessed as inhibition of schizont stage parasite growth at 526 nM after 24 hrs by [3H]hypoxanthine incorporation assay; assay type: functional; conditions: read-out: GI
# Procedure, shortened: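 P. falciparum 3D7 is synchronized with sorbitol. […] Cells are washed four times, then labelled with [3H]hypoxanthine for 24 h. Growth is given as % of untreated control for each stage, in triplicate.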
# Thioredoxin reductase [5] = target: T1, Thioredoxin reductase (Homo sapiens, UniProt Q16881+Q9NNW7+Q86VQ6); test: Inhibition of thioredoxin reductase in human A549 cells assessed as enzyme activity at 5 µM after 24 hrs by DTNB assay relative to untreated control; design: scale not given: the % may be the effect or the level left
# Plasmodium falciparum [6] = test: Upregulation of Heat shock protein mRNA level in Plasmodium falciparum 3D7 trophozoites at 126 nM by RT-qPCR analysis relative to untreated control; assay type: functional
# Procedure, shortened: (§2)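 Synchronized 3D7 trophozoites in RPMI/Albumax culture at 37°C under 3% O2, 3% CO2 were exposed 12, 15 or 18 h, then harvested by 0.02% saponin lysis. RNA was reverse-transcribed and analyzed by real-time PCR in quadruplicate. Quantification used ΔΔCT with 18S rRNA reference (LDH also checked), expressed as % of untreated control.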
# [7] = Cytotoxicity against human A549 cells assessed as reduction in viable cells at 60 uM by Trypan blue assay; assay type: cell-based; conditions: read-out: INH
# Procedure, shortened: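 A549 cells are grown in DMEM with 10% FCS at 37°C and 5% CO2, and treated for 24 h. They are washed in cold PBS and trypsinized. Viable and nonviable cells are counted by trypan blue exclusion on a hemocytometer.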
# Plasmodium falciparum [8] = test: Upregulation of gamma-glutamylcysteine synthetase mRNA level in Plasmodium falciparum 3D7 trophozoites at 126 nM after 12 hrs by RT-qPCR analysis relative to untreated control; assay type: functional
# Procedure, shortened: as §2
# Plasmodium falciparum [9] = test: Upregulation of glutathione S-transferase mRNA level in Plasmodium falciparum 3D7 trophozoites at 126 nM after 12 hrs by RT-qPCR analysis relative to untreated control; assay type: functional, organism-based
# Procedure, shortened: as §2
# A549 [10] = test: Effect on glutathione S-transferase expression in human A549 cells assessed as transcript level at 166 nM after 24 hrs by RT-qPCR analysis relative to untreated control; assay type: functional; conditions: in the assay text read “166 µM” for “166 nM”
# Procedure, shortened: as §1
# A549 [11] = test: Effect on thioredoxin reductase expression in human A549 cells assessed as transcript level at 166 nM after 24 hrs by RT-qPCR analysis relative to untreated control; assay type: functional; conditions: in the assay text read “166 uM” for “166 nM”
# Procedure, shortened: as §1
# A549 [12] = test: Effect on thioredoxin reductase expression in human A549 cells assessed as transcript level at 662 nM after 24 hrs by RT-qPCR analysis relative to untreated control; assay type: functional; conditions: in the assay text read “662 uM” for “662 nM”
# Procedure, shortened: as §1
# A549 [13] = test: Effect on glutathione reductase expression in human A549 cells assessed as transcript level at 662 nM after 24 hrs by RT-qPCR analysis relative to untreated control; assay type: functional; conditions: in the assay text read “662 µM” for “662 nM”
# Procedure, shortened: as §1
# A549 [14] = test: Inhibition of glutathione S-transferase in human A549 cells assessed as enzyme activity at 662 µM after 24 hrs relative to untreated control; design: scale not given: the % may be the effect or the level left
# Thioredoxin reductase [15] = target: T1, Thioredoxin reductase; test: Inhibition of thioredoxin reductase in human A549 cells assessed as enzyme activity at 158 µM after 24 hrs by DTNB assay relative to untreated control; design: scale not given: the % may be the effect or the level left
# [16] = target: T2, Glutathione reductase, mitochondrial (Homo sapiens) (UniProt P00390); test: Inhibition of glutathione reductase in human A549 cells assessed as enzyme activity at 158 µM after 24 hrs relative to untreated control; design: scale not given: the % may be the effect or the level left
# T2 sequence (whole entry): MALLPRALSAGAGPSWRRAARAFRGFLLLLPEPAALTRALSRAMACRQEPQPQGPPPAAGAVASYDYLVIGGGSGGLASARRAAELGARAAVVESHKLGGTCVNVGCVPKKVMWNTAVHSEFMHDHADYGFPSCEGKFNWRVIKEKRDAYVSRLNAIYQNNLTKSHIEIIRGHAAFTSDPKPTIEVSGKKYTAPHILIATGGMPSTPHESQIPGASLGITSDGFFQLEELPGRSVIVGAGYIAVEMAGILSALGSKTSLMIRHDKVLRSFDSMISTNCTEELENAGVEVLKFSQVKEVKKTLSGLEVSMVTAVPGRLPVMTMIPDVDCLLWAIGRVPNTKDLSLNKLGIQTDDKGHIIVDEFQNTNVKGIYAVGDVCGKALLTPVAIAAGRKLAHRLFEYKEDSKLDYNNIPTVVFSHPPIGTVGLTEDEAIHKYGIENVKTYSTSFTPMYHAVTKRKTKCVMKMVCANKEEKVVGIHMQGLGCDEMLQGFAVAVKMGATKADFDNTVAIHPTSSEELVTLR
# A549 [17] = test: Effect on glutathione peroxidase expression in human A549 cells assessed as transcript level at 315 nM after 24 hrs by RT-qPCR analysis relative to untreated control; assay type: functional; conditions: in the assay text read “315 µM” for “315 nM”
# Procedure, shortened: as §1
# A549 [18] = test: Effect on glutathione peroxidase expression in human A549 cells assessed as transcript level at 158 nM after 24 hrs by RT-qPCR analysis relative to untreated control; assay type: functional; conditions: in the assay text read “158 µM” for “158 nM”
# Procedure, shortened: as §1
# A549 [19] = test: Effect on glutathione reductase expression in human A549 cells assessed as transcript level at 158 nM after 24 hrs by RT-qPCR analysis relative to untreated control; assay type: functional; conditions: in the assay text read “158 µM” for “158 nM”
# Procedure, shortened: as §1
compound,measurement,setting,value
O=c1oc2c(O)c(O)c(O)c3c(=O)oc4c(O)c(O)c(O)c1c4c23 [CORULEOELLAGIC ACID],Activity,A549 [1],85%
same,Activity,A549 [2],77%
same,Activity,Plasmodium falciparum [3],25%
same,inhibition of growth at 0.526 µM,Plasmodium falciparum [4],39%
same,Activity,Thioredoxin reductase [5],42%
same,Activity,Plasmodium falciparum [6],158%
same,cytotoxicity at 60 µM,[7],50%
same,Activity,Plasmodium falciparum [8],111%
same,Activity,Plasmodium falciparum [9],inactive
O=c1oc2c(O)c(O)cc3c(=O)oc4c(O)c(O)cc1c4c23 [ELLAGIC ACID],Activity,A549 [10],122%
same,Activity,A549 [11],115%
same,Activity,A549 [12],131%
same,Activity,A549 [13],125%
same,Activity,A549 [14],101%
O=c1oc2c(O)c(O)c(O)c3c(=O)oc4c(O)c(O)cc1c4c23 [FLAVELLAGIC ACID],Activity,Thioredoxin reductase [15],91%
same,Activity,[16],87%
same,Activity,A549 [17],77%
same,Activity,A549 [18],107%
same,Activity,A549 [19],105%
